Screens from PubChem.
A selection: hits, their analogues and other compounds. The true share with any hit is near 2.9%.
TRPC4 act – activators of mouse TRPC4 channel | Q9QUQ5 | HEK293 TRPC4beta/mu-opioid, Fluo4 calcium fluorescence; active compounds read high | B-score at 10 µM | 0.49% of 310,000 active | AID 2237;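 active = B-score above 5 SD of library B-scores, and initial fluorescence ratio not above library mean plus 5 SD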;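 also: positive B-score marks a calcium rise read as TRPC4 activation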
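Incubation: 45 min room-temperature Fluo4 loading, 110 s read / System: HEK293 cells stably co-expressing mouse TRPC4beta and mu-opioid receptor / Signal: Fluo4 fluorescence, kinetic / Control set: buffer (low) and maximal DAMGO (high) / Measure: integrated baseline-normalised fluorescence ratio, converted to per-well B score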
Kir21 block – blocks the mouse Kir2.1 inward-rectifier potassium channel; HEK293-Kir2.1, FluxOR thallium flux fluorescence; active compounds read low; 0.85% of 310,000 active; B-score at 10 µM; AID 1672; P35561;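 active = fluorescence ratio B-score at or below minus 3 SD of library scores, with starting-brightness B-score within 2 SD, cut at about -4.2 in these data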;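 also: channel flux triggered by added potassium and thallium sulfate stimulus; B-score of peak minus minimum fluorescence over baseline after thallium stimulus; more negative B-score means stronger Kir2.1 block with less thallium influx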
TRPC4 PAM – TRPC4 (mouse) allosteric potentiation; HEK293 TRPC4beta/mu-opioid, DAMGO EC20, Fluo-4 Ca2+ flux; active compounds read high; B-score at 10 µM; 0.42% of 310,000 active; AID 2227;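 active = B-score of calcium response area above 5 SD of library B-scores, with initial fluorescence ratio within 5 SD of library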;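 also: B-score of integrated fluorescence ratio over time as area under calcium response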
TRPC4 block – blocks the mouse TRPC4 cation channel; B-score at 10 µM; HEK293 TRPC4beta/mu-opioid, DAMGO-evoked Fluo4 calcium flux; active compounds read low; 0.39% of 300,000 active; AID 2247;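 active = B-score over 3 SD under the library average, no early fluorescence shift, positive overall ratio signal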
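Signal: kinetic Fluo4 fluorescence imaging of calcium influx. Material: stable TRPC4beta/mu-opioid receptor HEK293 cells. Probe or stimulus: DAMGO in two steps, submaximal then maximal.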
TRPC6 inhibitor – blocks the mouse TRPC6 cation channel; 1.1% of 310,000 active; Q61143; B-score at 10 µM; HEK293-TRPC6, membrane potential dye, ACh-evoked depolarization; active compounds read low;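 active = B-score under library mean minus 3 SD, initial fluorescence not abnormally high, positive integrated signal ratio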;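 also: B-score derived from integrated fluorescence ratio over the kinetic read; more negative B-score means stronger inhibition of depolarization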
Target sequence (Q61143 whole entry, looked up): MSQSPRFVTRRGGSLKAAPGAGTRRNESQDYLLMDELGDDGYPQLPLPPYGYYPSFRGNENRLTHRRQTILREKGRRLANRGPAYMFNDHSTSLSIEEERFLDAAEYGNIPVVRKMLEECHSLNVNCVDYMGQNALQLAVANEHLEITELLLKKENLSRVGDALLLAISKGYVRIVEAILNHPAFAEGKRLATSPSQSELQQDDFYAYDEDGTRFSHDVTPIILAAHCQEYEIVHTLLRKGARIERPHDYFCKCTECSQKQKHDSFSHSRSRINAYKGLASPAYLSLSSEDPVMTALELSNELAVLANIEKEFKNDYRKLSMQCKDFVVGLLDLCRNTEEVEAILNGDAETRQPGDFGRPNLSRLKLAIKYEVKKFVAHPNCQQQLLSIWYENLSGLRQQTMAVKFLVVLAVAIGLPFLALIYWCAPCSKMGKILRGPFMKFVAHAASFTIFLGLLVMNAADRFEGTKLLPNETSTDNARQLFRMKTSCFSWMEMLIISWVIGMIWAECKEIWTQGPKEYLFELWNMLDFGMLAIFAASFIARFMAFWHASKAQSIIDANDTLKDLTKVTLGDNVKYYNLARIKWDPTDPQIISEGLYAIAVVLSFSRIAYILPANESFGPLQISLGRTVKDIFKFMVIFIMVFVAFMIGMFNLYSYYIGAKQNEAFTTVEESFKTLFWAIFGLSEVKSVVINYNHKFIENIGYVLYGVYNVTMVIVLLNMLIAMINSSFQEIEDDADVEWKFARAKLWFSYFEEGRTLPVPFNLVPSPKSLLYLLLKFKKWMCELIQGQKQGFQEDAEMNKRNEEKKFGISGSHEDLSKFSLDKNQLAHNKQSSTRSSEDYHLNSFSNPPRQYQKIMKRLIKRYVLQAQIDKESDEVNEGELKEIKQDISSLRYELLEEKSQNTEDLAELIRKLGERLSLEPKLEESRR
TRPC6 act – activates the mouse TRPC6 cation channel | HEK293-TRPC6 membrane potential dye fluorescence; active compounds read high | B-score at 10 µM | 0.13% of 310,000 active;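 active = B-score of the integrated fluorescence ratio above library mean plus 3 SD, and starting fluorescence ratio within library mean plus 5 SD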;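 also: higher score means more depolarization so channel activation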
An asterisk follows results filed as active; i = inactive.

SMILES	TRPC4 act	Kir21 block	TRPC4 PAM	TRPC4 block	TRPC6 inhibitor	TRPC6 act
CCOC(=O)c1sc2nc(CC(=O)OC)nc(NCc3ccc(F)cc3)c2c1C	98*	0.38	i	-9*	i	i
CC1=NN(c2ccccc2)C(=O)/C1=C/c1c(O)n(-c2ccc(F)c(Cl)c2)[nH]c1=O	i	-2.4	i	-8*	i	i
O=C(C1CCCN(Cc2ccccc2)C1)N1CCc2ccccc2C1 (configuration not stated)	160*	-1.1	i	i	i	i
COC(=O)/C(C#N)=C/c1c[nH]c2ccccc12	i	-0.04	i	i	i	i
Oc1cccc(Nc2nc(NCC3CCCO3)c3ccccc3n2)c1 (configuration not stated)	i	-8.1*	i	i	i	i
N=c1c2c3c(sc2ncn1Cc1ccco1)CCCCC3	i	-0.42	i	i	i	i
O=C(O)c1ccccc1NC(=S)NC(=O)c1sc2ccccc2c1Cl	i	-0.98	i	i	i	i
CC(C)(C)OC(=O)C(Cl)(C(=O)OC(C)(C)C)c1ccc2nnnn2n1	i	0.37	i	i	i	i
Oc1ccccc1CN1CCN(C(O)(c2ccccc2)c2ccccc2)CC1	i	-7.3*	i	i	i	i
CCOc1ccccc1OCC(=O)Nc1cc(S(=O)(=O)N2CCCCC2)ccc1N1CCN(CC)CC1	89*	0.24	i	i	i	i
COc1cccc(-n2ccnc2SCC(=O)N2CCCc3ccccc32)c1	i	-7.5*	i	i	i	i
Cc1ccc(C(C)C)c(OCCCN2CCc3ccccc3C2)c1	i	-9*	i	i	i	i
O=C(O)CCC(=O)Nc1ccc(SSc2ccc(NC(=O)CCC(=O)O)cc2)cc1	i	-1.5	i	i	i	i
COc1ccc(-c2nn(-c3ccccc3C)cc2CNCc2cccnc2)cc1F	178*	-1.8	i	i	i	i
CC(NS(=O)(=O)c1ccc(OCC(=O)NCc2ccncc2)cc1)c1ccccc1 (configuration not stated)	i	0.68	i	i	i	i
CCOC(=O)C1CCN(C(c2cc3c(C)ccc(C)c3[nH]c2=O)c2nnnn2C2CCCCC2)CC1 (configuration not stated)	i	-0.69	i	i	i	i
Cc1ccccc1-c1nc(CN2CCC(C(=O)NCc3cccs3)CC2)c(C)o1	i	1.2	i	-6*	i	i
COCCNC(=O)CCc1nnc2ccc(N3CCC(C)CC3)nn12	i	0.89	i	i	i	i
COc1ccc(NC(=S)N2CCN(C(=O)C3CCCO3)CC2)cc1 (configuration not stated)	i	-0.88	i	i	i	i
O=C(NCCCN1CCCC1)c1ccc2c(c1)N(Cc1ccccc1F)C(=O)c1ccccc1S2(=O)=O	i	-0.01	i	i	i	i
Cc1cccc(NCc2nc(SCC(=O)Nc3ccccc3Br)n[nH]2)c1	i	-5*	i	i	i	i
Cc1ccc(C)c(S(=O)(=O)N2CCN(C(=O)Cn3[nH]c(=O)c4ccccc4c3=O)CC2)c1	i	1.7	i	i	i	i
O=C(CSc1nnc(CNC(=O)c2ccccc2)o1)NCc1ccc2c(c1)OCO2	i	-0.08	i	i	i	i
COc1ccc(C(=O)NC2CCCN(Cc3ccc(Cl)cc3)C2)c(OC)c1 (configuration not stated)	i	-0.86	i	i	i	i
OCC1(CCc2ccccc2)CCN(Cc2cc(F)ccc2-n2cccn2)CC1	82*	-3.2	i	i	i	i
SMILES	TRPC4 act	Kir21 block	TRPC4 PAM	TRPC4 block	TRPC6 inhibitor	TRPC6 act
CCc1ccccc1OCCCCCNCCO	i	-1.8	11*	i	i	i
O=C(CNC(=O)Cc1cccc2ccccc12)NCc1ccc(F)cc1	i	-5.2*	i	i	i	i
Fc1cccc(Nc2c3c(nc4ccccc24)CCC3)c1	i	-3	i	-7*	i	i
CC1(c2ccccc2)CC(C)(C)N(C(=O)C2CCCO2)c2ccccc21 (configuration not stated)	i	-2.9	i	-7*	i	i
CCOc1ccc(CN2CCNC(=O)C2CC(=O)NCc2ccccn2)cc1 (configuration not stated)	i	1.8	i	i	i	i
C=CCc1cc(Cl)ccc1OCCOCCNCCOC	i	-5.9*	i	i	i	i
COC(=O)c1cc(S(=O)(=O)N2CCN(Cc3ccccc3)CC2)cn1C	i	-1.5	i	i	i	i
CC1=C(O)C(=O)OC1c1c(Cl)cccc1Cl (configuration not stated)	i	2.8	i	i	i	i
O=C(NCC1CCCN(C(=O)CN2CCCCC2)C1)c1ccccc1Cl (configuration not stated)	i	0.28	i	i	i	i
CCc1cccc(C)c1NC(=S)NCc1ccccc1	i	-2.9	i	i	i	i
O=C(Cc1ccccc1)NCC(=O)N1CCN(c2ccccc2)CC1	i	0.82	i	i	i	i
O=C1CN(c2nc3nonc3nc2N2CCCCC2)CCN1	i	0.67	i	i	i	i
COc1ccc(C(CCNCc2ccccc2)c2ccc(F)cc2)cc1 (configuration not stated)	i	-12*	i	i	i	i
Nc1ccc(O)c(-c2nc3ccccc3s2)c1	i	1.6	i	i	i	i
COc1ccc2[nH]c(=O)c(CN(Cc3nnnn3Cc3ccco3)C3CCCCC3)cc2c1	i	-4.5*	i	i	i	i
CN1CCN(CCC(=O)N2c3ccccc3Sc3ccc(Cl)cc32)CC1	i	-1.2	i	i	i	i
CNC(=S)N1N=C(c2ccccc2)CC1c1ccc(OC)c(OC)c1 (configuration not stated)	i	0	11*	i	i	i
Cc1cccc(Oc2nc(CN3CCOCC3)nc3sc4c(c23)CCCC4)c1	i	-0.61	i	i	i	i
